Assay results from different studies.
Compare with care: the assays were run in different laboratories.
Target: Serine/threonine-protein kinase DCLK3 (DCLK3, Homo sapiens, UniProt Q9C098)
Residues used in one study (Q9C098 1-648): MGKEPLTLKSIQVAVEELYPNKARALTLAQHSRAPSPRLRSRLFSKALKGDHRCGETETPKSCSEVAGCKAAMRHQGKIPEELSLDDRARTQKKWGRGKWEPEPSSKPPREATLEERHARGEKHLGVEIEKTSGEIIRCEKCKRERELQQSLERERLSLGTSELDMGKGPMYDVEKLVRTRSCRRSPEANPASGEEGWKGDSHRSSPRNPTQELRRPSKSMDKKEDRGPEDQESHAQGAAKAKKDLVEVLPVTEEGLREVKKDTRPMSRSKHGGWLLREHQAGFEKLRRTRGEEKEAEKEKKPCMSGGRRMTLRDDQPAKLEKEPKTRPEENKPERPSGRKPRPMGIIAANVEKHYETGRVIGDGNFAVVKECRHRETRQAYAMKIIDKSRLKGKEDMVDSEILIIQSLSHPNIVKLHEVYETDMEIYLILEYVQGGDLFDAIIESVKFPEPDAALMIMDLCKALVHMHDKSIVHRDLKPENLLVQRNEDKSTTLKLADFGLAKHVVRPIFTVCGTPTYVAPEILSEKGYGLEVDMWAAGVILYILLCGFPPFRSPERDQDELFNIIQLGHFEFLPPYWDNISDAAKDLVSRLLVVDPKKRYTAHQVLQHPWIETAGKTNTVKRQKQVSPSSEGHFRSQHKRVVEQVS

| SMILES | assay | setting | endpoint | value |
| --- | --- | --- | --- | --- |
| Cc1ccc(NC(=O)c2ccc(C)c(C(F)(F)F)c2)cc1C#Cc1nn(C2CCC(O)CC2)c2ncnc(N)c12 (stereo not drawn) | cell-free assay | 10 µM | remaining signal | 101% |
| Cc1ccc(C(=O)Nc2ccc(CN3CCN(C)CC3)c(C(F)(F)F)c2)cc1C#Cc1cnc2cccnn12 | enzyme activity, inhibitor | 23.5 nM | remaining activity | 100% |
| COc1cc(-c2cn(C3CCc4ccccc4N(CC(F)(F)F)C3=O)nn2)ccc1-n1ccc(C)n1 (stereo not drawn) | cell-free assay, competition with immobilised ligand | 1 µM | remaining binding | 100% |
| Nc1ncnc2occ(-c3ccc(NC(=O)Nc4cc(C(F)(F)F)ccc4F)cc3)c12 | cell-free assay, inhibitor | 20 µM | remaining signal | 24% |
| COc1cc(Cl)c(C(=O)N[C@@H](CN[C@H]2CC[C@@H](N)CC2)Cc2ccc(C#N)cc2)cc1-c1ccc(CN[C@H](C)c2ccc(C)cc2)o1 | enzyme activity, inhibitor | 1 µM | remaining activity | 89% |
| COc1ccc2c(O[C@@H]3C[C@H]4C(=O)N[C@]5(C(=O)O)CC5/C=C\CCCCC[C@H](NC(=O)OC5CCCC5)C(=O)N4C3)cc(-c3csc(NC(=O)C(C)C)n3)nc2c1C (stereo partly drawn) | cell-free assay, competition with immobilised ligand | 1 µM | remaining binding | 96% |
| Cc1cnc(NC2CCOCC2)nc1-n1cnc(C(=O)NC(CN)c2cc(F)cc(Cl)c2)c1 (stereo not drawn) | enzyme activity, inhibitor, radiometric | 1 µM | remaining activity | 56% |
| Cc1cc(NC(=O)c2cccc3cc(-c4cccc5[nH]nc(N)c45)ccc23)ccc1F | enzyme activity, inhibitor | 0.1 µM | activity vs control | 110% |
| CN1CC(Oc2cnc(C#N)cc2-c2ccn3nc(NC(=O)C4CC4)cc3c2)C1 | enzyme activity, inhibitor | 1 µM | inhibition | -4% |
